From the array DNA melting data of Ke et al. (doi:10.1101/2024.01.08.574731) come the findings set out here.

A short description of series [1]: melting temperature; fluorescence melt of hairpins on a sequencing array, two-state fit, raised by 9.35 °C to match UV melts. As to conditions: sodium 0.088 M. Put shortly:
(§1)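 To match UV melts, fitted temperatures were raised by 9.35 °C. These fits were bootstrapped two-state models that gave melting temperature and folding enthalpy, combined by inverse variance over four replicates. The input was normalised Cy3 fluorescence of library hairpins with annealed Cy3 and quencher oligos on a sequenced MiSeq flow cell, imaged in 50 mM Na-HEPES pH 8.0, 25 mM NaCl in 2.5 °C steps up to 60 °C.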

The nature of series [2]: folding enthalpy; higher = less favourable; fluorescence melt of hairpins on a sequencing array, two-state fit. As to conditions: sodium 0.088 M. The gist of the method: as §1

With GGTTGGCGAAAGCCACC (((.(((....)))))), in series [1], the Tm was found to be 57.7 °C. Moreover, the folding enthalpy in series [2] is -16.5 kcal/mol.
The matching figures for GGTTGGGGAAACCCGATC (.(.(((....))).).): 34.4 °C and -21.6 kcal/mol.
Taken in the same sequence, the figures for GGTTGGGGAAACCTAGCC ((.(.((....)).).)) were 38 °C and -19.1 kcal/mol.
The matching figures for GGTTGGGGAAACTCAACC (((((.(....).))))): 51.1 °C and -38.4 kcal/mol.
As to GGTTGGTCGAAAGACACC (((..(((....)))))), the Tm in series [1] came to 37 °C. Also, the folding enthalpy in series [2] was -17.3 kcal/mol.
The matching figures for GGTTGTCCGAAAGGAACC (((..(((....)))))): 31.2 °C and -14.5 kcal/mol.
Take GGTTGTGGAAACACAGCC ((.((((....)))).)): the Tm in series [1] amounted to 52.1 °C. Besides, in series [2], the folding enthalpy was -42.4 kcal/mol.
Take GGTTGTGGAAACGTAACC ((((..(....)..)))): the Tm in series [1] is 35.7 °C. Also, in series [2], the folding enthalpy was -24.3 kcal/mol.
Taken in the same sequence, the figures for GGTTTACGAAAGTATACC (((.(((....))).))) were 45.5 °C and -39.3 kcal/mol.
GGTTTAGGAAACTGAACC ((((.((....)).)))): the Tm in series [1] worked out at 43.2 °C. Further, in series [2], the folding enthalpy was -31.8 kcal/mol.
Consider GGTTTCCCGAAAGGGACC (((..(((....)))))), for which the Tm in series [1] turned out to be 33.8 °C. The folding enthalpy in series [2] is -12.3 kcal/mol.
As to GGTTTCGAAAGAAAAACC ((((((....)))..))), in series [1], the Tm came to 33.6 °C. Moreover, the folding enthalpy in series [2] is -23.4 kcal/mol.
In the case of GGTTTCGAAAGAAACC ((((((....)))))), the Tm in series [1] came out at 64.2 °C. In addition, the folding enthalpy in series [2] is -40.8 kcal/mol.
Taken in the same sequence, the figures for GGTTTCGAAAGAAGTACC ((((((....)))..))) were 29.8 °C and -12.7 kcal/mol.
As for GGTTTCGGAAACGGAACC ((((.((....)).)))), the Tm in series [1] is 52.6 °C. In addition, the folding enthalpy in series [2] was -45 kcal/mol.
The matching figures for GGTTTGCGAAAGCACACC (((.(((....))).))): 51.7 °C and -28.2 kcal/mol.
The matching figures for GGTTTGGGAAACCAAACC (((((((....))))))): 64.6 °C and -40.3 kcal/mol.
On to GGTTTGGGAAACCAGACC (((.(((....))).))), for which the Tm in series [1] is 47.8 °C. Also, the folding enthalpy in series [2] is -33.1 kcal/mol.
Taken in the same sequence, the figures for GGTTTGGGAAACTAGACC (((.(.(....).).))) were 30.7 °C and -18.1 kcal/mol.
Turning to GTAAAAGAAATTTTAC ((((((....)))))), in series [1], the Tm was found to be 30.8 °C. In addition, the folding enthalpy in series [2] is -13 kcal/mol.
As to GTAAAAGCGAAAGCTTAC (((..(((....)))))), the Tm in series [1] worked out at 35.9 °C. The folding enthalpy in series [2] is -11.6 kcal/mol.
For GTAAACCGAAAGGTTAC (((.(((....)))))), the Tm in series [1] was found to be 43.2 °C. Moreover, in series [2], the folding enthalpy is -15.7 kcal/mol.
The matching figures for GTAAACGAAAGTTACTAC ((((((....)))..))): 34.8 °C and -17.6 kcal/mol.
As for GTAAACGAAAGTTTTAC ((((((....))).))), the Tm in series [1] turned out to be 36.5 °C. Also, the folding enthalpy in series [2] is -18.5 kcal/mol.
The matching figures for GTAAACTCGAAAGAGTAC (((..(((....)))))): 31 °C and -11.9 kcal/mol.
The matching figures for GTAAAGCCGAAAGGCTAC (((..(((....)))))): 35.5 °C and -8.48 kcal/mol.
Taken in the same sequence, the figures for GTAAAGCGAAAGCTATAC (((.(((....))).))) were 41.3 °C and -15.6 kcal/mol.
Take GTAAATACGAAAGTATAC (((..(((....)))))): the Tm in series [1] came out at 25 °C. Moreover, in series [2], the folding enthalpy was -9.48 kcal/mol.
As to GTAAATCCGAAAGGATAC (((..(((....)))))), the Tm in series [1] came to 33.8 °C. In series [2], the folding enthalpy was -11 kcal/mol.
The matching figures for GTAACACGAAAGTGATAC (((.(((....))).))): 46.8 °C and -25.5 kcal/mol.
On to GTAACCCCGAAAGGGTAC (((..(((....)))))), for which the Tm in series [1] came out at 35 °C. For the same sequence, the folding enthalpy in series [2] was -13.6 kcal/mol.
Consider GTAACCCGAAAGGGCTAC (((.(((....))).))), for which the Tm in series [1] was found to be 45.6 °C. Besides, the folding enthalpy in series [2] was -20 kcal/mol.
Taken in the same sequence, the figures for GTAACCCGAAAGGGTAC (((.(((....)))))) were 50.1 °C and -12.5 kcal/mol.
On to GTAACCGAAAGGTCTTAC ((((((....)))..))), for which the Tm in series [1] came out at 30.6 °C. The folding enthalpy in series [2] is -11.6 kcal/mol.
The matching figures for GTAACCGAAAGGTTAC ((((((....)))))): 67.1 °C and -29 kcal/mol.
Take GTAACCGCGAAAGCGTAC (((..(((....)))))): in series [1], the Tm was determined as 28.4 °C. Also, in series [2], the folding enthalpy is -8.01 kcal/mol.
Taken in the same sequence, the figures for GTAACCGGAAACAGTTAC (((((.(....).))))) were 32.9 °C and -21.2 kcal/mol.
